The record followed here is the RNAGym collection of RNA variant scans (doi:10.1126/science.aae0568).

B1: tRNA (parent)
chain: GUUCCGUUGGCGUAAUGGUAACGCGUCUCCCUCCUAAGGAGAAGACUGCGGGUUCGAGUCCCGUACGGAACG

This sample holds only a part of the variants without activity. Bounds are passed on as bounds.

In this series the parent is B1. Nature of the series: yeast fitness relative to wild type (ratio to wild type); higher = fitter; tRNA-Arg(CCU), competitive growth, 37 C, YPD. The method in brief:
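Changes in genotype frequencies gave Darwinian fitness relative to wild type. Frequencies were read by 100-nucleotide paired-end sequencing of gene amplicons before and after pooled Saccharomyces cerevisiae strains, carrying tRNA-Arg(CCU) gene variants at the native locus, were competed in YPD at 37°C for 24 hours in six replicates. A genotype was kept only with ≥ 100 starting reads, and estimates < 0.5 were set to 0.5.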
As to GUUCCGUUGGCGUAAUGGUAACGCGUUUCCCUCCUAAGGAGAAGACUGCGGGUUCGACUCCCGCACGGAACG [C27U G58C U64C], the yeast fitness stood at 0.73.

Take GUUCCGUUGGCGUAAUGGUAACGCGUUUCCCACCUAAGGAGAAGACUGCGGGUUCGAGUCCCGUACGGUACG [C27U U32A A69U]: the yeast fitness was determined as 0.774.

With GUUCCGUUGGCGUAAUGGUAACGCGUUUCCCUCCCGAGGAGAAGACUGCGGGUUCGAGUCCCGUACGGAACG [C27U U35C A36G], the yeast fitness was determined as 0.566.

Turning to GUUCCGUUGGCGUAAUGGUAACGCGUUUCCCUCCUAAGGAGAAGACAGCGGGUUCGAGUCACGUGCGGAACG [C27U U47A C61A A65G], the yeast fitness is no more than 0.5.

Consider GUUCCGUUGGCGUAAUGGUAACGCGUUUCCCCCCUAAGGAAUAAAUUGCGGGUUCGAAUUCCGUACGGAACG [C27U U32C G41A A42U G44A C46U G58A C60U], for which the yeast fitness is no more than 0.5.

Consider GUUCCGUUGGCGUAAUGGUAACGCGUUUCCCUCCUAAGGAGAAGACCGCGGGUUCGAGUCCCAUAUGGAACG [C27U U47C G63A C66U], for which the yeast fitness was no more than 0.5.

As to GUUCCGUUGGCGUAAUGGUAACGCGUUUCCCUCCUAAGGAGAAGACUGCGGGUUCGAGACCCGUUCGGAACG [C27U U59A A65U], the yeast fitness was no more than 0.5.

Consider GUUCCGUUGGCGUAAUGGUAACGCGUUUCCCUCCUAAGGAGAAGACAGCGGGUUCGAGUCCCGUACGGAACG [C27U U47A], for which the yeast fitness is 0.721.

For the variant GUUCCGUUGGCGUAAUGGUAACGCGUUUCCCUCCUAAGGAGAAGACCGCGGGUUCGAGUCCCGUACGGAACG [C27U U47C], the yeast fitness amounted to 0.975.

Turning to GUUCCGUUGGCGUAAUGGUAACGCGUUUCCCUCCUAAGGAGAAGACGGCGGGUUCGAGUCCCGUACGGAACG [C27U U47G], the yeast fitness stood at 0.621.

Turning to GUUCCGUUGGCGUAAUGGUAACGCGUUUCCCUCCUAAGGAGAAGACUGCGGGUUCGACCCCCGUACGGAGCG [C27U G58C U59C A70G], the yeast fitness is no more than 0.5.

For GUUCCGUUGGCGUAAUGGUAACGCGUUGCCAUCCUAAGGAGAAGAUUGCGGGUUCGAGUCCCGUACGGAACG [C27U U28G C31A C46U], the yeast fitness is no more than 0.5.

As to GUUCCGUUGGCGUAAUGGUAACGCGUUGCCCUGCUGAGGAGAAGACUGCGGGUUCGAGUCCCGUACGGAACG [C27U U28G C33G A36G], the yeast fitness is no more than 0.5.

With GUUCCGUUGGCGUAAUGGUAACGCGUUUCCCAACUAAGGAGAAGACUGCGGGUUCGAGUCCCGUACGGAACG [C27U U32A C33A], the yeast fitness is 0.51.

Take GUUCCGUUGGCGUAAUGGUAACGCGUUUCCCUCCUAAGGAGAAGACUGCGGGUCCGAGUCCCGUACCGAACG [C27U U54C G67C]: the yeast fitness was 0.54.

With GUUCCGUUGGCGUAAUGGUAACGCGUUACCCACUUCAGGAGAAGACUGCGGGUUAGAGUCCCGUACGAAACG [C27U U28A U32A C34U A36C C55A G68A], the yeast fitness was no more than 0.5.

Consider GUUCCGUUGGCGUAAUGGUAACGCGUUACCCACUUCAGGAGAAGACUGCGGGUUAGAGUCCCGUACGGAGCG [C27U U28A U32A C34U A36C C55A A70G], for which the yeast fitness was 0.539.

Take GUUCCGUUGGCGUAAUGGUAACGCGUUUCCCUCCUAAGGAGAAGACCGCGGGUUUGAGUCCGGUACGGUACG [C27U U47C C55U C62G A69U]: the yeast fitness was no more than 0.5.

Turning to GUUCCGUUGGCGUAAUGGUAACGCGUUGCCCUCCUAAGGCGAAGAAUGUGGGUUCGAGUCCCGUACGGAACG [C27U U28G A40C C46A C49U], the yeast fitness is 0.995.

With GUUCCGUUGGCGUAAUGGUAACGCGUUUCCCCCCUAAGGAGAAGACUGCGGGUUCGAGUCCCGUACGGACCG [C27U U32C A70C], the yeast fitness was determined as 0.68.

As for GUUCCGUUGGCGUAAUGGUAACGCGUUUCCCCCCUAAGGAAAAGACUGCGGGUUAGAGUCCCCUACGGAACG [C27U U32C G41A C55A G63C], the yeast fitness was no more than 0.5.

Take GUUCCGUUGGCGUAAUGGUAACGCGUUUCCCUCCUAAGGAGAAGACGGCGGGUUGGACUCCCGUACGGAACG [C27U U47G C55G G58C]: the yeast fitness was determined as 0.67.

Consider GUUCCGUUGGCGUAAUGGUAACGCGUUACCCUCCUAAGGAGAAGACUGCGGGUUCGAGUCCCGUACGGAACG [C27U U28A], for which the yeast fitness amounted to 0.699.

With GUUCCGUUGGCGUAAUGGUAACGCGUUCCCCUCCUAAGGAGAAGACUGCGGGUUCGAGUCCCGUACGGAACG [C27U U28C], the yeast fitness worked out at 0.903.

On to GUUCCGUUGGCGUAAUGGUAACGCGUUACCCACUUCAGGAGAAGACUACGGGUUCGAGUUCCGUACGGAACG [C27U U28A U32A C34U A36C G48A C60U], for which the yeast fitness was no more than 0.5.

In the case of GUUCCGUUGGCGUAAUGGUAACGCGUUUCCCUCCCACGGUGAUGACUGCGGGUUCGAGUCCCGUACGGAACG [C27U U35C A37C A40U A43U], the yeast fitness was no more than 0.5.

With GUUCCGUUGGCGUAAUGGUAACGCGUUUCCCUCCUAAGGAGAAGACUGCGGGAUCGAGUCCCGUACGGAACG [C27U U53A], the yeast fitness was 0.628.

On to GUUCCGUUGGCGUAAUGGUAACGCGUUUCCCUCCUAAGGAGAAGACCGCGGGUUCGAGUCCCGUACGGUACG [C27U U47C A69U], for which the yeast fitness stood at 0.838.

As for GUUCCGUUGGCGUAAUGGUAACGCGUUUCCCUCCUAAGGAGAAGACUGCGGGUUCGAGACCCGUAUGGAACG [C27U U59A C66U], the yeast fitness was no more than 0.5.

Consider GUUCCGUUGGCGUAAUGGUAACGCGUUUCCCUCCUAAGGAGAAGACUGCGGGUACGAGUCCCGUACGGAACG [C27U U54A], for which the yeast fitness was 0.543.

With GUUCCGUUGGCGUAAUGGUAACGCGUUUCCCUCCUAAGGAGAAGACUGCGGGUUCGAGUCCCGUACGUAACG [C27U G68U], the yeast fitness amounted to 0.755.

With GUUCCGUUGGCGUAAUGGUAACGCGUUUCCCUCCUAAGGAGAAGACUGCGGGUUCGAGUCCCGUACGAAACG [C27U G68A], the yeast fitness was found to be 0.822.

In the case of GUUCCGUUGGCGUAAUGGUAACGCGUUUCCCUCCUAAGGAGAAGACUGCGGGUUCGAGUCCCGUACGCAACG [C27U G68C], the yeast fitness was 0.757.

With GUUCCGUUGGCGUAAUGGUAACGCGUUUCCCUCCUAAGGAGAAGACUGCGGGUUCGAGUCCCAUGCGGAACG [C27U G63A A65G], the yeast fitness was no more than 0.5.

Consider GUUCCGUUGGCGUAAUGGUAACGCGUUUCCCUCCUAAGGAGAAGACUGCGGGUUCGAGUCCCGUACAGAACG [C27U G67A], for which the yeast fitness came to 1.02.

Regarding GUUCCGUUGGCGUAAUGGUAACGCGUUUCCCUCCUAAGGAGAAGACUGCGGGUUCGAGUCCCCUACGGAACG [C27U G63C], the yeast fitness came to 0.715.

In the case of GUUCCGUUGGCGUAAUGGUAACGCGUUACCCUCCUAAGGUGAAGACUGCGGGUUCGAGUCCCGUACGGAACG [C27U U28A A40U], the yeast fitness turned out to be 0.671.

For the variant GUUCCGUUGGCGUAAUGGUAACGCGUUUCCCUCCCGAGGAGAAGACUGGGGGUUCGAGUCCCGUACGGAACG [C27U U35C A36G C49G], the yeast fitness is no more than 0.5.
